PubChem BioAssay
Active and inactive are the calls of the source.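 Rule for the calls, unless noted: active = viability at or below 30% in both replicate assays; inconclusive = viability at or below 30% in just one of the two assays; inactive = the rest.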

Columns and labels:
[1] = molecular target: Pantothenate synthetase (Mycobacterium tuberculosis (strain ATCC 25618 / H37Rv)) (UniProt P9WIL5); experiment: Recombinant Mtb pantothenate synthetase (PanC) inhibitors, coupled enzyme, confirmatory (AID 375; call rule not given here;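 note: 0% = full reaction with vehicle and 100% = no enzyme background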); details: coupled enzyme assay; at 10 µM, stronger effect = higher value
[2] = reducers of endogenous Her2 protein level, primary screen, SKBR3 breast tumor cells, AlphaScreen, ATP viability (AID 461;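 active = Her2 level under about 52% in both replicate screens, with viability over 70% of control, limit read from the data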;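 for Her2 level: lower value means less Her2 protein in the cells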;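 for viability: percent of carrier control wells set as 100% viability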); details: 18-24 h, measured here: SKBR3 viability, ATP luminescence, at 10 µM
[3] = molecular target: Receptor tyrosine-protein kinase erbB-2 (Homo sapiens) (UniProt P04626); experiment: as above; details: 18-24 h, at 10 µM, stronger effect = lower value
[4] = SK-BR-3 cell growth inhibitors, pilot screen, 24 h, human (AID 572;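 active = viability at or below 10% of carrier control in both of two separate runs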;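 note: compound exposure lasted between 18 and 24 h rather than exactly 24 h; 100% = carrier-treated control wells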); details: SK-BR-3 viability, CellTiter-Glo luminescence, at 10 µM, stronger effect = lower value
[5] = HUVEC growth inhibition – cell-based, human, primary screen (AID 575); details: HUVEC proliferation, CellTiter-Glo luminescence, 72 h; at 10 µM; stronger effect = lower value;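 note: 100% = median of untreated cell wells with 0.1% DMSO on each plate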
Outline: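 Material: primary human umbilical vein endothelial cells / Schedule: 72 h exposure, 37 °C, 5% CO2, 30 min RT equilibration / Signal: ATP-based CellTiter-Glo luminescent read / Read-out basis: percent of median DMSO-control luminescence / Control set: 32 DMSO-only cell-control wells (high), 32 MePR drug-control wells (low) per plate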

[6] = growth inhibitors of H69AR lung tumor, primary screen, human, duplicate replicates (AID 580;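 active = viability at or under a set limit in both replicates, limit being median viability minus 3 SD, cut at about 48% in these data, passing the limit was not always enough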;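 note: 100% = mean luminescence of untreated wells and 0% = no signal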); details: H69AR lung tumor cells viability, ATP luminescence, 72 h; at 10 µM; stronger effect = lower value
[7] = reversal of MRP1-mediated doxorubicin resistance, pilot screen, H69AR cells, doxorubicin co-treatment (AID 601;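 active = viability loss from added drug above about 55%, and viability with drug at most 40%, in both replicates, limit read from the data, passing the limit was not always enough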); details: CellTiter-Glo, 72 h, at 10 µM; for differential viability (reversal): stronger effect = higher value
[8] = 384-well plate pilot, post-Golgi transport modulator project, inhibition of yeast transport mutant growth (AID 636; in the data active = inhibition above about 31%); details: absorbance 615 nm, about 18 h, stronger effect = higher value
[9] = growth suppression of yeast trafficking mutant, preliminary HTS, modulators of trafficking downstream of Golgi apparatus project, 1536-format plate, OD 615 nm (AID 637; in the data active = inhibition above about 30%); details: yeast transport mutant growth, absorbance 615 nm, 18 h; stronger effect = higher value
[10] = H69AR cells + 2 uM doxorubicin, measured here: viability with 2 uM doxorubicin, stronger effect = lower value
[11] = H69AR cells, compound alone cytotoxicity

Sequence of Pantothenate synthetase (Mycobacterium tuberculosis (strain ATCC 25618 / H37Rv)) (P9WIL5 whole entry, looked up): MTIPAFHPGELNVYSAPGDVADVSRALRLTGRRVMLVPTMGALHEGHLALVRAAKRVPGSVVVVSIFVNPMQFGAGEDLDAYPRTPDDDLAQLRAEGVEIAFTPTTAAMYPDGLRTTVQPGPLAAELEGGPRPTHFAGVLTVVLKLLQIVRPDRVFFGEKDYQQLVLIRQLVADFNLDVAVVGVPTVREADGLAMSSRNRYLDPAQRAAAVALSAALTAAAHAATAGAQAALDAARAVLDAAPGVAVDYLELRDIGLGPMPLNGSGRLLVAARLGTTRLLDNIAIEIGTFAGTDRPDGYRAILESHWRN
Sequence of Receptor tyrosine-protein kinase erbB-2 (Homo sapiens) (P04626 whole entry, looked up): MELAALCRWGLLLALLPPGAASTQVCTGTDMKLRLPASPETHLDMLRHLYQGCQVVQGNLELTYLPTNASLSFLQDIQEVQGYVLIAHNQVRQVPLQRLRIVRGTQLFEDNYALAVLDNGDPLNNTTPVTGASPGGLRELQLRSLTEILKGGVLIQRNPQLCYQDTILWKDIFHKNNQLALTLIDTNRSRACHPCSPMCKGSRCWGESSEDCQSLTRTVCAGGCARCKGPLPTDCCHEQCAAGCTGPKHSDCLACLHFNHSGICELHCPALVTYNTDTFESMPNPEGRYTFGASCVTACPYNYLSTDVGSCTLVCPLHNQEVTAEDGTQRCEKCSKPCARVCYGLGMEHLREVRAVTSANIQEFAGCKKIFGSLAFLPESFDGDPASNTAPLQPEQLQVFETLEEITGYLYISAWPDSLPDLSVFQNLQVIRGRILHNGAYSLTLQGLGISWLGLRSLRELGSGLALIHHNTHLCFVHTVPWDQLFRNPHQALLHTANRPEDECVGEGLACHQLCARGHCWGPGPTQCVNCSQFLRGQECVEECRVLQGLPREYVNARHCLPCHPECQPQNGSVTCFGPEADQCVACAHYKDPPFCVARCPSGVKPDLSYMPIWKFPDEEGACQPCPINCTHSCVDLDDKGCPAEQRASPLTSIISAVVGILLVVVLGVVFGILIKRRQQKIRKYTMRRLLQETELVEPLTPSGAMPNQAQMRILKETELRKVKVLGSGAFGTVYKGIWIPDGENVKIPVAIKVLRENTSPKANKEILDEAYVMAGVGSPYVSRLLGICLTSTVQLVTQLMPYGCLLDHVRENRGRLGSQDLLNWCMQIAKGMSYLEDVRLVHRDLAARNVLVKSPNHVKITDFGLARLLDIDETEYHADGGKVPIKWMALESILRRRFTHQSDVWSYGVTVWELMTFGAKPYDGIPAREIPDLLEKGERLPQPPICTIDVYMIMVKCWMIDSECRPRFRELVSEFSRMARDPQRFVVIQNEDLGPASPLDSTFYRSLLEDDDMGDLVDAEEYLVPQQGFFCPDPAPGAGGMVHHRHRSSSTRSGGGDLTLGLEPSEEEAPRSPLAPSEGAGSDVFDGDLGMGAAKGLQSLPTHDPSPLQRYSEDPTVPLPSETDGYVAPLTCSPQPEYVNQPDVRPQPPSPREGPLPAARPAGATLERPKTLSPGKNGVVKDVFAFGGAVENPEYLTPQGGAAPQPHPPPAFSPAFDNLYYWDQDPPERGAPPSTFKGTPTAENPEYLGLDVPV

SMILES | inhibition [1] | viability [2] | Her2 level [3] | viability [4] | viability [5] | viability [6] | differential viability (reversal) ([7]; H69AR cells + 2 uM doxorubicin) | viability [7, 10] | viability [7, 11] | inhibition [8] | inhibition [9]
O=C1C2CCCN2C(c2ccc(Cl)c(Cl)c2)N1c1ccccn1 (stereo not given) | 0% (inactive) | 128% | 102% (inactive) | 128% (inactive) | 107% (inactive) | 97.4% (inactive) | 11.4% (inactive) | 86% | 97.4% | -4.08% (inactive) | 1.77% (inactive)
NC(=O)OCCSc1nnc(-c2cccc(C(N)=S)c2)o1 | 2% (inactive) | 103% | 88% (inactive) | 103% (inactive) | 108% (inactive) | 105% (inactive) | 13.7% (inactive) | 91% | 105% | -6% (inactive) | 0.65% (inactive)
COc1ccccc1N1CCN(Cc2c(F)cccc2F)CC1 | 1% (inactive) | 89% | 88.5% (inactive) | 89% (inactive) | 107% (inactive) | 94.2% (inactive) | -2.56% (inactive) | 96.8% | 94.2% | -1.69% (inactive) | 0.98% (inactive)
C=CCn1c(O)c(C(C)=Nc2ccc(N(CC)CC)cc2)c(=O)[nH]c1=O | 1% (inactive) | 102% | 105% (inactive) | 102% (inactive) | 62.6% (inactive) | 16.3% (active) | -63.3% (inactive) | 79.7% | 16.3% | -2.08% (inactive) | -8% (inactive)
COc1ccc(CC2C(=O)NC(=O)NC2=O)c(OC)c1 | 2% (inactive) | 96.5% | 113% (inactive) | 96.5% (inactive) | 114% (inactive) | 106% (inactive) | 4.86% (inactive) | 101% | 106% | 2.8% (inactive) | -1.75% (inactive)
Cc1ccc(CS(=O)(=O)CCC(=O)N2CCC3(CC2)OCCO3)cc1 | 7% (inactive) | 106% | 118% (inactive) | 106% (inactive) | 121% (inactive) | 97.7% (inactive) | 9.99% (inactive) | 87.7% | 97.7% | -4.87% (inactive) | -0.82% (inactive)
Cc1nn(-c2ccccc2)c2c1CC1(C(=O)N(C)C(=O)N(C)C1=O)C1CCCCN21 (stereo not given) | 0% (inactive) | 97% | 114% (inactive) | 97% (inactive) | 91.7% (inactive) | 84.7% (inactive) | -12% (inactive) | 96.7% | 84.7% | -4.86% (inactive) | -2.13% (inactive)
CC(=NCc1cccnc1)c1c(O)n(Cc2ccccc2)c(=O)[nH]c1=O | 1% (inactive) | 91.5% | 90.5% (inactive) | 91.5% (inactive) | 92.6% (inactive) | 93.5% (inactive) | -4.79% (inactive) | 98.3% | 93.5% | -0.27% (inactive) | 2.95% (inactive)
CC(=O)C1C(=O)NC23CCCCC2C1c1ccccc1O3 (stereo not given) | 0% (inactive) | 88% | 91.5% (inactive) | 88% (inactive) | 109% (inactive) | 99.3% (inactive) | 4.31% (inactive) | 95% | 99.3% | -3.87% (inactive) | -0.16% (inactive)
NC(=O)CSP(=O)(c1ccccc1)c1ccccc1 | 0% (inactive) | 94% | 118% (inactive) | 94% (inactive) | 109% (inactive) | 102% (inactive) | 10.1% (inactive) | 92.3% | 102% | -8.53% (inactive) | -2.9% (inactive)
C=CCn1c(O)c(C(C)=NCc2cccnc2)c(=O)[nH]c1=O | 0% (inactive) | 104% | 113% (inactive) | 104% (inactive) | 88.1% (inactive) | 92.2% (inactive) | 4.8% (inactive) | 87.4% | 92.2% | -6.49% (inactive) | -1.33% (inactive)
O=c1c2ccccc2nc(CSc2ncnc3nc[nH]c23)n1-c1ccccc1 | 0% (inactive) | 96% | 97.5% (inactive) | 96% (inactive) | 87.6% (inactive) | 80.9% (inactive) | -8.74% (inactive) | 89.6% | 80.9% | -1.92% (inactive) | -10.5% (inactive)
O=C(Cc1ccccc1)OC(COCc1ccccc1)CN1CCOCC1 (stereo not given) | 3% (inactive) | 83% | 99% (inactive) | 83% (inactive) | 88.3% (inactive) | 94.2% (inactive) | 4.79% (inactive) | 89.4% | 94.2% | -7.47% (inactive) | -0.98% (inactive)
N#Cc1ccccc1Cn1cc(C(=O)C2CC2)c2ccccc21 | 0% (inactive) | 86% | 103% (inactive) | 86% (inactive) | 81.5% (inactive) | 59.4% (inactive) | -32.4% (inactive) | 91.8% | 59.4% | -3.38% (inactive) | -5.5% (inactive)
COC(=O)c1ccccc1-n1c(C)nc2ccccc2c1=O | 4% (inactive) | 90% | 105% (inactive) | 90% (inactive) | 111% (inactive) | 98.5% (inactive) | 3.37% (inactive) | 95.2% | 98.5% | -2.5% (inactive) | -5.97% (inactive)
Cc1ccc(S(=O)(=O)Cc2ccc(C(=O)N3CCC4(CC3)OCCO4)o2)cc1 | 0% (inactive) | 75% | 104% (inactive) | 75% (inactive) | 103% (inactive) | 90.6% (inactive) | -3.13% (inactive) | 93.7% | 90.6% | 7.37% (inactive) | -5.64% (inactive)
Cc1ccccc1NC1=NCCCS1 | 3% (inactive) | 106% | 101% (inactive) | 106% (inactive) | 99.3% (inactive) | 95.1% (inactive) | -1.09% (inactive) | 96.1% | 95.1% | -4.61% (inactive) | -0.67% (inactive)
O=C(c1sc2ccccc2c1Cl)N1CCC2(CC1)OCCO2 | 0% (inactive) | 90.5% | 136% (inactive) | 90.5% (inactive) | 94.7% (inactive) | 109% (inactive) | 6.83% (inactive) | 102% | 109% | 0.13% (inactive) | -7.5% (inactive)
CC(C)(C)C(O)C(Oc1ccc(Cl)cc1)n1cncn1 (stereo not given) | 9% (inactive) | 86.5% | 83.5% (inactive) | 86.5% (inactive) | 88.2% (inactive) | 87.2% (inactive) | 5.54% (inactive) | 81.7% | 87.2% | -4.46% (inactive) | 94% (active)
Cc1cc(C)c(C(=O)CN2CCOCC2)c(C)c1 | 2% (inactive) | 105% | 98.5% (inactive) | 105% (inactive) | 83.7% (inactive) | 74% (inactive) | -6.78% (inactive) | 80.7% | 74% | -5.19% (inactive) | -0.33% (inactive)
CCn1nc(-c2ccccc2)nc2c(=O)n(C)c(=O)nc1-2 | 0% (inactive) | 106% | 93% (inactive) | 106% (inactive) | 2.75% (active) | 1.38% (active) | 0.5% (inactive) | 0.875% | 1.38% | 98.4% (active) | 100% (active)
COc1ccccc1-n1c(O)c(C=NCc2ccc3c(c2)OCO3)c(=O)[nH]c1=O | 7% (inactive) | 93.5% | 91.5% (inactive) | 93.5% (inactive) | 81.3% (inactive) | 91.8% (inactive) | 3.46% (inactive) | 88.3% | 91.8% | -2.43% (inactive) | -0.48% (inactive)
CCC(=NCCCN1CCOCC1)c1c(O)n(Cc2ccccc2)c(=O)[nH]c1=O | 0% (inactive) | 108% | 107% (inactive) | 108% (inactive) | 84.3% (inactive) | 89.2% (inactive) | -1.53% (inactive) | 90.7% | 89.2% | -5.41% (inactive) | -5.56% (inactive)
CCOC(=O)C(O)(c1ccc(N(CC)C(=O)OC)cc1)C(F)(F)F (stereo not given) | 0% (inactive) | 99.5% | 105% (inactive) | 99.5% (inactive) | 110% (inactive) | 109% (inactive) | 20.5% (inactive) | 88.3% | 109% | -5.53% (inactive) | 5.74% (inactive)
Cn1c(=O)cc(OCC(=O)N2CCN(C3CCCCC3)CC2)c2ccccc21 | 0% (inactive) | 87% | 88% (inactive) | 87% (inactive) | 82% (inactive) | 85.2% (inactive) | 3.09% (inactive) | 82.1% | 85.2% | -1.47% (inactive) | -1.15% (inactive)
CCOc1cc2[nH]c(=S)n(CCCC(=O)N3CCC4(CC3)OCCO4)c(=O)c2cc1OCC | 0% (inactive) | 88.5% | 85.5% (inactive) | 88.5% (inactive) | 78.2% (inactive) | 89.2% (inactive) | -4% (inactive) | 93.2% | 89.2% | -4.59% (inactive) | -4.75% (inactive)
COc1ccc(CN2CCN(C(=O)Cc3ccccc3)CC2)c(OC)c1 | 0% (inactive) | 93% | 90% (inactive) | 93% (inactive) | 89.9% (inactive) | 97.3% (inactive) | 9.87% (inactive) | 87.4% | 97.3% | -6.08% (inactive) | 1.59% (inactive)
CC1=C(C(=O)OC(C)C)[C@]2(C(=O)N(CC(N)=O)c3ccccc32)C(C#N)=C(N)O1 | 3% (inactive) | 92% | 85.5% (inactive) | 92% (inactive) | 110% (inactive) | 113% (inactive) | 15.5% (inactive) | 97.5% | 113% | -6.8% (inactive) | 19.5% (inactive)
CCOc1ccc(-n2c(O)c(C=NCCN(CC)CC)c(=O)[nH]c2=O)cc1 | 0% (inactive) | 87% | 105% (inactive) | 87% (inactive) | 100% (inactive) | 103% (inactive) | -0.4% (inactive) | 103% | 103% | 2.13% (inactive) | -8.06% (inactive)
N#Cc1ccccc1Cn1cc(C(=O)c2ccco2)c2ccccc21 | 0% (inactive) | 98.5% | 96% (inactive) | 98.5% (inactive) | 105% (inactive) | 82% (inactive) | -3.02% (inactive) | 85% | 82% | -4.32% (inactive) | 14.5% (inactive)
